{"source": "ChEMBL document CHEMBL1255182", "about": "“Methylantcinate A induces tumor specific growth inhibition in oral cancer cells via Bax-mediated mitochondrial apoptotic pathway” (Bioorg Med Chem Lett, 2010)", "key": {"[1]": {"assay": "(§1) Cytotoxicity against human OC2 cells after 24 hrs by MTT assay", "assay_type": "functional, cell-based", "details": "OC2, 24 h", "summary_of_the_method": "(§2)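 Human oral squamous carcinoma lines, from primary tumours of adult male Taiwanese betel quid chewers, exposed to a range of concentrations for 24 h. DMSO control. Viable cells read by MTT reduction to formazan (absorbance). IC50 is the concentration giving a 50% fall in absorbance relative to control.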"}, "OC2 [2]": {"system": "OC2", "assay": "as §1", "assay_type": "functional, cell-based", "summary_of_the_method": "as §2"}, "[3]": {"assay": "(§3) Cytotoxicity against human OECM1 cells after 24 hrs by MTT assay", "assay_type": "functional, cell-based", "details": "OECM1, 24 h", "summary_of_the_method": "as §2"}, "OECM1 [4]": {"system": "OECM1", "assay": "as §3", "assay_type": "functional, cell-based", "summary_of_the_method": "as §2"}, "[5]": {"assay": "Cytotoxicity against human gingival fibroblast at up to 50 uM after 24 hrs by MTT assay", "summary_of_the_method": "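Normal human gingival fibroblasts exposed to a range of concentrations for 24 h, with 50 the highest tested. DMSO vehicle control. Viability read by MTT formazan absorbance and compared with control for statistical significance.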"}, "[6]": {"assay": "Induction of apoptosis in human OECM1 cells assessed as early apoptotic cells at 25 uM after 3 hrs by Annexin V-FITC and propidium iodide staining (reference value: 0.69%)", "assay_type": "functional"}, "[7]": {"assay": "Induction of apoptosis in human OECM1 cells assessed as early apoptotic cells at 50 uM after 3 hrs by Annexin V-FITC and propidium iodide staining (reference value: 0.69%)", "assay_type": "functional"}, "[8]": {"assay": "Induction of apoptosis in human OC2 cells assessed as early apoptotic cells at 25 uM after 3 hrs by Annexin V-FITC and propidium iodide staining (reference value: 0.67%)", "assay_type": "functional"}, "[9]": {"assay": "Induction of apoptosis in human OC2 cells assessed as early apoptotic cells at 50 uM after 3 hrs by Annexin V-FITC and propidium iodide staining (reference value: 0.67%)", "assay_type": "functional"}, "[10]": {"assay": "Induction of apoptosis in human OECM1 cells assessed as late apoptotic cells at 25 uM after 3 hrs by Annexin V-FITC and propidium iodide staining (reference value: 5.18%)", "assay_type": "functional"}, "[11]": {"assay": "Induction of apoptosis in human OECM1 cells assessed as late apoptotic cells at 50 uM after 3 hrs by Annexin V-FITC and propidium iodide staining (reference value: 5.18%)", "assay_type": "functional"}, "[12]": {"assay": "Induction of apoptosis in human OC2 cells assessed as late apoptotic cells at 25 uM after 3 hrs by Annexin V-FITC and propidium iodide staining (reference value: 1.92%)", "assay_type": "functional"}, "[13]": {"assay": "Induction of apoptosis in human OC2 cells assessed as late apoptotic cells at 50 uM after 3 hrs by Annexin V-FITC and propidium iodide staining (reference value: 1.92%)", "assay_type": "functional"}, "[14]": {"assay": "Induction of apoptosis in human OECM1 cells assessed as caspase 3 activity at 25 uM after 3 hrs by flow cytometry (reference value: 52.34%)", "assay_type": "functional"}, "[15]": {"assay": "Induction of apoptosis in human OECM1 cells assessed as caspase 3 activity at 50 uM after 3 hrs by flow cytometry (reference value: 52.34%)", "assay_type": "functional"}, "[16]": {"assay": "Induction of apoptosis in human OC2 cells assessed as caspase 3 activity at 25 uM after 3 hrs by flow cytometry (reference value: 48.99%)", "assay_type": "functional"}, "[17]": {"assay": "Induction of apoptosis in human OC2 cells assessed as caspase 3 activity at 50 uM after 3 hrs by flow cytometry (reference value: 48.99%)", "assay_type": "functional"}, "OECM1 [18]": {"system": "OECM1", "assay": "Induction of apoptosis in human OECM1 cells assessed as caspase 3 activity at 50 uM by flow cytometry", "assay_type": "functional, cell-based", "details": "TDE = time-dependent effect", "summary_of_the_method": "(§4)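 OC-2 or OEC-M1 OSCC cells exposed to 50 µM for 3 h, 6 h and 9 h to follow caspase-3 activity over time. Activity read by flow cytometry with a specific peptide substrate.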"}, "[19]": {"assay": "Induction of apoptosis in human OC2 cells assessed as cytoplasmic histone-associated DNA fragmentation at 50 uM after 4 hrs by TUNEL assay (reference value: 28.6%)", "assay_type": "functional", "summary_of_the_method": "(§5)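 After 4 h exposure to 25 or 50 µM or DMSO vehicle, OC-2 and OEC-M1 oral cancer cells were scored for DNA fragmentation by TUNEL labeling with flow cytometry, as % of cells. Mean ± SD of three determinations.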"}, "[20]": {"assay": "Induction of apoptosis in human OC2 cells assessed as cytoplasmic histone-associated DNA fragmentation at 25 uM after 4 hrs by TUNEL assay (reference value: 28.6%)", "assay_type": "functional", "summary_of_the_method": "as §5"}, "[21]": {"assay": "Induction of apoptosis in human OECM1 cells assessed as cytoplasmic histone-associated DNA fragmentation at 50 uM after 4 hrs by TUNEL assay (reference value: 8.15%)", "assay_type": "functional", "summary_of_the_method": "as §5"}, "[22]": {"assay": "Induction of apoptosis in human OECM1 cells assessed as cytoplasmic histone-associated DNA fragmentation at 25 uM after 4 hrs by TUNEL assay (reference value: 8.15%)", "assay_type": "functional", "summary_of_the_method": "as §5"}, "OC2 [23]": {"system": "OC2", "assay": "Induction of apoptosis in human OC2 cells assessed as caspase 3 activity at 50 uM by flow cytometry", "assay_type": "functional, cell-based", "details": "TDE = time-dependent effect", "summary_of_the_method": "as §4"}, "OECM1 [24]": {"system": "OECM1", "assay": "Induction of apoptosis in human OECM1 cells assessed as PARP cleavage after 6 hrs by Western blotting", "assay_type": "functional, cell-based", "summary_of_the_method": "(§6)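 OEC-M1 cells exposed to 10, 25 or 50 µM or DMSO for 6 h. Equal amounts of total lysate immunoblotted for Bcl-2, Bcl-xL, Bax and PARP (116-kDa full-length, 85-kDa cleaved), with β-actin as loading control. Bands quantified as fold of vehicle control after β-actin normalization.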"}, "OECM1 [25]": {"system": "OECM1", "assay": "Induction of apoptosis in human OECM1 cells assessed as increase of Bax protein expression after 6 hrs by Western blotting", "assay_type": "functional, cell-based", "summary_of_the_method": "as §6"}, "OECM1 [26]": {"system": "OECM1", "assay": "Induction of apoptosis in human OECM1 cells assessed as decrease of Bcl-2 protein expression after 6 hrs by Western blotting", "assay_type": "functional, cell-based", "summary_of_the_method": "as §6"}, "OECM1 [27]": {"system": "OECM1", "assay": "Induction of apoptosis in human OECM1 cells assessed as decrease of Bcl-xL protein expression after 6 hrs by Western blotting", "assay_type": "functional, cell-based", "summary_of_the_method": "as §6"}}, "data": [{"smiles": "C=C(CC[C@@H](C)[C@H]1CC[C@H]2C3=C(C(=O)C[C@]12C)[C@@]1(C)CCC(=O)[C@@H](C)[C@@H]1CC3)C(C)C(=O)OC", "note": "(some centres not stated) [METHYLANTCINATE A]", "values": [{"measurement": "IC50", "setting": "[1]", "value": 37.4, "unit": "µM"}, {"measurement": "Activity", "setting": "OC2 [2]", "value": "Dose-dependent effect"}, {"measurement": "IC50", "setting": "[3]", "value": 24.5, "unit": "µM"}, {"measurement": "Activity", "setting": "OECM1 [4]", "value": "Dose-dependent effect"}, {"measurement": "Activity", "setting": "[5]", "value": "Non-toxic"}, {"measurement": "Activity", "setting": "[6]", "value": 59.73, "unit": "%"}, {"measurement": "Activity", "setting": "[7]", "value": 62.33, "unit": "%"}, {"measurement": "Activity", "setting": "[8]", "value": 15.35, "unit": "%"}, {"measurement": "Activity", "setting": "[9]", "value": 9.09, "unit": "%"}, {"measurement": "Activity", "setting": "[10]", "value": 23.63, "unit": "%"}, {"measurement": "Activity", "setting": "[11]", "value": 27.71, "unit": "%"}, {"measurement": "Activity", "setting": "[12]", "value": 13.2, "unit": "%"}, {"measurement": "Activity", "setting": "[13]", "value": 14.3, "unit": "%"}, {"measurement": "Activity", "setting": "[14]", "value": 66.86, "unit": "%"}, {"measurement": "Activity", "setting": "[15]", "value": 87.07, "unit": "%"}, {"measurement": "Activity", "setting": "[16]", "value": 59.19, "unit": "%"}, {"measurement": "Activity", "setting": "[17]", "value": 69.06, "unit": "%"}, {"measurement": "Activity", "setting": "OECM1 [18]", "value": "tde"}, {"measurement": "Activity", "setting": "[19]", "value": 52.55, "unit": "%"}, {"measurement": "Activity", "setting": "[20]", "value": 41.07, "unit": "%"}, {"measurement": "Activity", "setting": "[21]", "value": 57.8, "unit": "%"}, {"measurement": "Activity", "setting": "[22]", "value": 56.5, "unit": "%"}, {"measurement": "Activity", "setting": "OC2 [23]", "value": "tde"}, {"measurement": "Activity", "setting": "OECM1 [24]", "value": "Dose-dependent effect"}, {"measurement": "Activity", "setting": "OECM1 [25]", "value": "Dose-dependent effect"}, {"measurement": "Activity", "setting": "OECM1 [26]", "value": "Dose-dependent effect"}, {"measurement": "Activity", "setting": "OECM1 [27]", "value": "Dose-dependent effect"}]}]}
